Measurements of several laboratories.
Lines come from different studies, so protocols differ.
Target: Serine/threonine-protein kinase PAK 5 (PAK5, Homo sapiens, UniProt Q9P286)

Structure (SMILES)	observed	action	method	tested at	measurement	result
Cc1nn(C)cc1-c1nc2c(N3CCN(Cc4ccc(Cl)cc4)CC3)c(Cl)cnc2[nH]1	binding	–	competition with immobilised ligand	1 µM	remaining binding	83%
Cn1cc(-c2cccc(N3CCc4c(sc5c4CC(C)(C)C5)C3=O)c2CO)cc(Nc2ccncn2)c1=O	enzyme activity	inhibitor	–	1 µM	inhibition	4%
N#CC1(c2ccccn2)CCN(Cc2cc(C(=O)O)c(=O)n3ccccc23)CC1	cell-free assay	–	competition with immobilised ligand	1 µM	remaining binding	96%
O=c1[nH]c2ccccc2n1C1CCN(Cc2ccc(-c3[nH]c4cc5ncnc5cc4nc3-c3ccccc3)cc2)CC1	cell-free assay	–	–	0.5 µM	remaining signal	110%
Nc1ncc(-c2nc(N3CCOCC3)nc(N3CCOCC3)n2)c(C(F)F)n1	binding	–	competition with immobilised ligand	10 µM	remaining binding	52%
Cn1cncc1[C@@](O)(COc1ccc(C#N)cc1-c1ccc(OC(F)(F)F)cc1)c1ccc(C#N)cc1	cell-free assay	–	competition with immobilised ligand	1 µM	remaining binding	100%
COc1ncccc1-c1cnn2ccc(N3CCN(C(=O)OC(C)C)CC3)nc12	binding	–	competition with immobilised ligand	1 µM	remaining binding	100%
COc1cc(Nc2ncc(F)c(Nc3ccc4c(n3)NC(=O)C(C)(C)O4)n2)cc(OC)c1OC	binding	–	–	10 µM	inhibition	100%
Cn1cc(-c2cc(F)cc(N3CCn4c(cc5c4CCCC5)C3=O)c2CO)cc(Nc2ccc(N3CCN(C4COC4)CC3)cn2)c1=O	enzyme activity	inhibitor	–	0.1 µM	inhibition	10%
C#Cc1n[nH]c2c(-c3cn(C(C)c4ccccn4)c(=O)[nH]c3=O)cc(F)cc12 (stereo not shown)	enzyme activity	inhibitor	–	1 µM	inhibition	-3.8%
